In assay [1] the test system is Mycobacterium tuberculosis. In words: Antituberculosis activity against Mycobacterium tuberculosis H37Rv. Type of assay: functional. The method in brief:
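Agar dilution on 7H11 plates with drug-susceptible and drug-resistant M. tuberculosis H37Rv strains grown in Middlebrook 7H9 broth. Frozen stocks (-80 °C) diluted to about 10⁶ CFU/mL and spotted with a multipoint inoculator onto drug-containing plates. Drugs dissolved in DMSO and serially diluted 2-fold in DMSO. Read-out: MIC.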

Assay [2] has as its system Mycobacterium tuberculosis. In words: Reduction in log CFU of Mycobacterium tuberculosis Kurono infected in mouse lung at 50 mg/kg, po relative to control. Type of assay: functional. Summed up: (§1)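 Mice weighing 20-25 g infected intravenously via tail vein with 10⁴ CFU of M. tuberculosis Kurono. Oral dosing once daily at 0.5-50 mg/kg for 10 days (n = 2), starting the day after infection. Sacrificed on day 11; lungs homogenised and dilution-plated on 7H11 agar at 37 °C for 14 days. Mean log CFU reduction calculated against untreated controls.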

The subject of assay [3] is Mycobacterium tuberculosis. In words: Reduction in log CFU of Mycobacterium tuberculosis Kurono infected in mouse lung at 0.5 mg/kg, po after 10 days. Type of assay: functional. The method in brief:
as §1

The subject of assay [4] is Mycobacterium tuberculosis. Kind of assay: Reduction in log CFU of Mycobacterium tuberculosis Kurono infected in mouse lung at 10 mg/kg, po after 10 days. It counts as functional. The method in brief: as §1
Assay [5] has as its system Mycobacterium tuberculosis. Kind of assay: Decrease in Mycobacterium tuberculosis count in mouse pulmonary. Type of assay: functional, organism-based. Summed up: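 ICR male mice (20-25 g) infected intravenously via tail vein with 10⁴ CFU of M. tuberculosis Kurono. Dosed orally once daily as a 5% gum arabic suspension for 28 days (n = 6), starting the day after infection. Sacrificed on day 29; lung homogenates plated on 7H11 agar at 37 °C for 14 days. Counts compared with untreated controls.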

The test system of assay [6] is Mycobacterium tuberculosis. In words: Reduction in log CFU of Mycobacterium tuberculosis Kurono infected in mouse lung at 5 mg/kg, po after 10 days. Type of assay: functional. Summed up:
as §1

Converted amounts (≈) assume the structure as drawn. Bounds are passed on as bounds.

By MIC is commonly meant the lowest concentration found to suppress growth. A low value points to a more susceptible organism. The compound `C[C@]1(COc2ccc(N3CCC(Oc4ccc(Cl)cc4)CC3)cc2)Cn2cc([N+](=O)[O-])nc2O1` returned an MIC in assay [1] of 0.05 µg/mL (≈ 0.103 µM). For the same compound, the Activity in assay [2] is 2.2.

For the compound `O=[N+]([O-])c1cn2c(n1)OC(COCCc1ccccc1)C2` (centres undefined), in assay [1], the minimal inhibitory concentration (MIC) was determined as 1.56 µg/mL (≈ 5.39 µM).

In assay [1], `C[C@]1(COc2ccc(N3CCC(Oc4cccc(OC(F)(F)F)c4)CC3)cc2)Cn2cc([N+](=O)[O-])nc2O1` displayed an MIC of 0.024 µg/mL (≈ 0.0449 µM). Besides, the Activity in assay [2] was more than 4.4.

`COc1ccc(OC[C@@]2(C)Cn3cc([N+](=O)[O-])nc3O2)cc1` came in with an MIC in assay [1] of 0.05 µg/mL (≈ 0.164 µM). Also, the Activity in assay [2] was found to be 0.72.

As for `Cc1ccc(OC2CCN(c3ccc(OC[C@@]4(C)Cn5cc([N+](=O)[O-])nc5O4)cc3)CC2)cc1`, in assay [1], the MIC came to 0.78 µg/mL (≈ 1.68 µM). In assay [2], the Activity was 0.6.

Compound `C[C@]1(COc2ccc(OC(F)(F)F)cc2)Cn2cc([N+](=O)[O-])nc2O1` had an MIC in assay [1] of 0.2 µg/mL (≈ 0.557 µM). In addition, the results for the Activity in assay [2], in assay [3] and in assay [4] were more than 3.6, 0.4 and 3, respectively.

Take `C[C@]1(COc2ccc(N3CCOCC3)cc2)Cn2cc([N+](=O)[O-])nc2O1`: 0.78 µg/mL (≈ 2.16 µM) was the least that counted as inhibitory in assay [1] (MIC). In assay [2], this compound had an Activity of 1.3.

Regarding `C[C@]1(COc2ccc(N3CCC(Oc4ccc(OC(F)(F)F)cc4)CC3)cc2)Cn2cc([N+](=O)[O-])nc2O1` [DELAMANID], in assay [1], inhibition of growth (MIC) required 0.006 µg/mL (≈ 0.0112 µM). The Activity was more than 3.8 in assay [2], 2.5 in assay [3], more than 4.4 in assay [4] and “Dose-dependent effect” in assay [5].

With `O=[N+]([O-])c1cn2c(n1)OC(COCc1ccccc1)C2` (centres undefined), in assay [1], the MIC was determined as 3.13 µg/mL (≈ 11.4 µM).

As to `C[C@]1(COc2ccc(N3CCSCC3)cc2)Cn2cc([N+](=O)[O-])nc2O1`, the MIC in assay [1] stood at 0.78 µg/mL (≈ 2.07 µM). For the same compound, the Activity in assay [2] worked out at 0.

In assay [1], `CO[C@H]1/C=C/O[C@@]2(C)Oc3c(C)c(O)c4c(O)c(c(/C=N/N5CCN(C)CC5)c(O)c4c3C2=O)NC(=O)/C(C)=C\C=C\[C@H](C)[C@H](O)[C@@H](C)[C@@H](O)[C@@H](C)[C@H](OC(C)=O)[C@@H]1C` [RIFAMPIN] gave an MIC of 0.1 µg/mL (≈ 0.122 µM). In assay [6], this compound yielded an Activity of 0.5.

Regarding `O=[N+]([O-])c1cn2c(n1)OC(COC/C=C/c1ccccc1)C2` (centres undefined), the minimal inhibitory concentration (MIC) in assay [1] was 12.5 µg/mL (≈ 41.5 µM).

`C[C@]1(COc2ccc(C(F)(F)F)cc2)Cn2cc([N+](=O)[O-])nc2O1` had an MIC in assay [1] of 0.2 µg/mL (≈ 0.583 µM). This compound registered an Activity in assay [2] of more than 4.4.

For the compound `C[C@]1(COc2ccc(N3CCC(Oc4ccc(F)cc4)CC3)cc2)Cn2cc([N+](=O)[O-])nc2O1`, it took 0.39 µg/mL (≈ 0.832 µM) to inhibit growth in assay [1] (MIC). For the same compound, the Activity in assay [2] was found to be 2.2.

`Cc1ccc(OC[C@@]2(C)Cn3cc([N+](=O)[O-])nc3O2)cc1`: it took 0.012 µg/mL (≈ 0.0415 µM) to inhibit growth in assay [1] (MIC). This compound displayed an Activity in assay [2] of 2.9.

Consider `C[C@]1(COc2ccc(Cl)cc2)Cn2cc([N+](=O)[O-])nc2O1`, for which, in assay [1], it took 0.024 µg/mL (≈ 0.0775 µM) to inhibit growth (MIC). Moreover, in assay [2], the Activity was more than 3.1.

In the case of `C[C@]1(COc2ccc(N3CC[S+]([O-])CC3)cc2)Cn2cc([N+](=O)[O-])nc2O1`, in assay [1], the MIC was determined as 6.25 µg/mL (≈ 15.9 µM).

Compound `CC1(COc2ccccc2)Cn2cc([N+](=O)[O-])nc2O1` (centres undefined) came in with an MIC in assay [1] of 0.1 µg/mL (≈ 0.363 µM).

`C[C@]1(COc2ccc(N3CCC(Oc4ccc(C(F)(F)F)cc4)CC3)cc2)Cn2cc([N+](=O)[O-])nc2O1` came in with an MIC in assay [1] of 0.012 µg/mL (≈ 0.0231 µM). In addition, the Activity in assay [2] stood at 2.2.

Compound `C[C@]1(COc2ccc(N3CCC(Oc4ccccc4OC(F)(F)F)CC3)cc2)Cn2cc([N+](=O)[O-])nc2O1` displayed an MIC in assay [1] of 0.39 µg/mL (≈ 0.73 µM). The same compound displayed an Activity in assay [2] of 3.

In assay [1], `COc1ccc(OC2CCN(c3ccc(OC[C@@]4(C)Cn5cc([N+](=O)[O-])nc5O4)cc3)CC2)cc1` displayed an MIC of 0.39 µg/mL (≈ 0.812 µM). This compound also displayed an Activity in assay [2] of 0.1.

The compound `C[C@@]1(COc2ccccc2)Cn2cc([N+](=O)[O-])nc2O1` gave an MIC in assay [1] of 3.13 µg/mL (≈ 11.4 µM).

Take `C[C@]1(COc2ccc(N3CCCCC3)cc2)Cn2cc([N+](=O)[O-])nc2O1`: the MIC in assay [1] stood at 0.78 µg/mL (≈ 2.18 µM). Besides, the Activity in assay [2] worked out at 1.9.

`C[C@]1(COc2ccccc2)Cn2cc([N+](=O)[O-])nc2O1` showed an MIC in assay [1] of 0.05 µg/mL (≈ 0.182 µM). This compound also returned an Activity in assay [2] of 2.

Compound `C[C@]1(COc2ccc(N3CCC(Oc4ccccc4)CC3)cc2)Cn2cc([N+](=O)[O-])nc2O1` showed an MIC in assay [1] of 0.39 µg/mL (≈ 0.866 µM). Besides, the Activity in assay [2] was found to be 2.8.

For the origin of these results see ChEMBL document CHEMBL1138853, “Synthesis and antituberculosis activity of a novel series of optically active 6-nitro-2,3-dihydroimidazo[2,1-b]oxazoles” (2006).
